# Compound activity deposited in PubChem by Broad Institute.
# Shown are actives, neighbours in structure and some others; about 3.1% of the full set was active somewhere.
# Ecoli rRNA inh – inhibits bacterial ribosomal RNA function over humanized ribosomes; GFP signal change (wild-type ribosome), % (concentration not given with the values); AID 720706; E. coli WT GFP vs humanized-ribosome RFP mutants, fluorescence, 24 h; active compounds read low; DMSO median 0, no signal -100; actives 1.6% (n = 350,000);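 active means significant combined selectivity score with lowered wild-type GFP, culture density cut under 30%, mutant RFP and density less affected; inactive means any of these conditions unmet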
# DENV2 CPE rescue – inhibitors of DENV2 cytopathic effect; AID 651640; actives 1.7% (n = 350,000); DENV2-infected cells, cytopathic effect rescue, plate reader; CPE inhibition, % at 9.99 µM; in the data active means CPE inhibition above about 20%, passing the limit was not always enough; tested in BHK-21 cells;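 further: 0% = median of neutral control wells and 100% = median of positive control wells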
# E-sel inducer – induces E-selectin expression in human endothelial cells; P16581; HUVEC E-selectin immunofluorescence imaging; normalized: neutral wells 0, TNF-alpha wells 100; activation, % at 7.58 µM; actives 0.37% (n = 260,000); AID 686992;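 active means mean E-selectin-positive cell signal at least 10% of the positive control, reached in at least 60% of replicates, without over 20% cell loss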
# Target sequence (P16581 whole entry, looked up): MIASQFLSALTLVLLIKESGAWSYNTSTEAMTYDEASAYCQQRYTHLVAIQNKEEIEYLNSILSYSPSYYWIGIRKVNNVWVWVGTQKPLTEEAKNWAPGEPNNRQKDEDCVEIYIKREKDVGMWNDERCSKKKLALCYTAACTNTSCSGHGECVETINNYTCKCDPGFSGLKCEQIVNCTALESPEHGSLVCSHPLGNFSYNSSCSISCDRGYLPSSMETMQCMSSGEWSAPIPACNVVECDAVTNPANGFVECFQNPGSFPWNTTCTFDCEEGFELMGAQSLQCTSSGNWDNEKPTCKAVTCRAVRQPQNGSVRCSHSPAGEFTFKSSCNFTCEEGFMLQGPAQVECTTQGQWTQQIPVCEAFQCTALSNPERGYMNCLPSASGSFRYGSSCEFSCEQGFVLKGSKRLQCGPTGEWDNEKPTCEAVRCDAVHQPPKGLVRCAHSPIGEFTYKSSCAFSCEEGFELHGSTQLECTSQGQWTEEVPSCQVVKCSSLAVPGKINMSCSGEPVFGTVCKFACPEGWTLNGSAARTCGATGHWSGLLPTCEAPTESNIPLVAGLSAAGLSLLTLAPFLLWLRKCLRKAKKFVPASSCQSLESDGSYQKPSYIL
#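 Test system – human umbilical vein endothelial cells (HUVEC), E-selectin induction · Input – 3,000 HUVEC seeded per well · Buffer or medium – EGM-2, gelatin · Compound dosing – single-point compound dose · Detection – immunofluorescence imaging · Measure – percent E-selectin-positive cells · Controls – TNF-alpha high, DMSO low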
# Cneo AK release – causes C. neoformans cell lysis. adenylate kinase release luminescence, 4 h; normalised: neutral wells 0, clomiphene wells 100. lysis activity, % at 15 µM. actives 0.2% (n = 360,000). AID 651654;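 active means mean lysis activity across replicates of at least 80%, whatever share of replicates individually reach that level; inactive means mean lysis activity below 80%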
#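 Material – log-phase Cryptococcus neoformans yeast cells · Input – 5 × 10^6 yeast cells/mL · Medium – fresh YPD growth medium · Doses – single compound concentration per well · Timing – static 4 h at 37 °C with compound, 1 h detection · Detection – adenylate kinase release luminescence · Read-out – signal increase indicating cell lysis · Control set – Clomiphene as positive lysis control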
# miR-122 sensor – miR-122 inhibition in Huh7 cells. Huh7 miR-122 Renilla luciferase sensor, 48 h; neutral wells = 0, positive control = 100. activation (reporter increase), % at 12.5 µM. actives 0.3% (n = 340,000);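 active means mean replicate activation score at least 90 and every replicate individually at or above 90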;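 further: higher luciferase means less miR-122 activity so hits act as miR-122 inhibitors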
# An asterisk follows results filed as active; ? = inconclusive; . = no result given; ! = a repeat was not active; [ ] = dose if it differs, or a comment.
SMILES,Ecoli rRNA inh,DENV2 CPE rescue,E-sel inducer,Cneo AK release,miR-122 sensor
CCS(=O)(=O)N1CC2(C1)[C@@H](c1ccccc1)[C@@H](CO)N2CCC(F)(F)F,0,0,0,.,.
Cc1noc(C)c1S(=O)(=O)Nc1ccc2c(c1)C(=O)N([C@@H](C)CO)C[C@@H](C)[C@H](CN(C)Cc1ccc(Cl)c(Cl)c1)OCCCC[C@@H](C)O2,-3,-2,0,4,-9[16.7 µM]
CC(C)NC(=O)Nc1cccc2c1O[C@@H](CN(C)Cc1ccc(C(F)(F)F)cc1)[C@H](C)CN([C@@H](C)CO)C2=O,-3,-15,7,.,.
CN(C)C(=O)c1ccc(-c2ccc(C3[C@@H]4CN(C(=O)c5cnccn5)C[C@H]3N4)cc2)cc1 (some centres undefined),4,-1,2,.,.
C[C@@H]1CN([C@H](C)CO)C(=O)Cc2cc(NC(=O)Nc3cccc4ccccc34)ccc2O[C@H]1CN(C)Cc1ccncc1,-8,0,.,0,9[16.7 µM]
COCCNC(=O)C1(C)CCN(C(=O)Cc2ccc(OC)c(OC)c2)C1 (centres undefined),8,22*,0,0,4
C(=C\c1ccccc1)/C=N/Nc1nc(N2CCCCC2)nc(N2CCCCC2)n1,.,.,.,-4,-2
COc1cccc(C(=O)N2C[C@H]3[C@@H](c4ccccc42)[C@@H](CO)N3C(=O)c2ccc(F)cc2)c1,4,11,0,0,229*[16.7 µM]
CC1(C(=O)NNC(=O)C2CCCCC2)CC1(Cl)Cl (centres undefined),-27*,1,0,2,-3
COc1ccc(S(=O)(=O)Nc2ccc3c(c2)C(=O)N([C@H](C)CO)C[C@@H](C)[C@H](CN(C)S(=O)(=O)c2ccc(F)cc2)O3)cc1,-1,25*,0,-2,6[16.7 µM]
Cc1noc(C)c1NC(=O)N(C)C[C@H]1Oc2ccc(NS(=O)(=O)c3cccs3)cc2CC(=O)N([C@H](C)CO)C[C@@H]1C,1,?,-15,-4,-2[16.7 µM]
CCCN(CC(=O)Nc1ccccc1C)C(=O)c1cccc(S(=O)(=O)N2CCc3ccccc3C2)c1,-21*,?,.,4,8
C[C@H](CO)N1C[C@H](C)[C@H](CN(C)C(=O)Nc2ccc(F)cc2)Oc2ncc(-c3ccc(F)cc3)cc2C1=O,-10,.,0,.,-2[16.7 µM]
Cc1ccc2nc(SCC(=O)Nc3nonc3N)[nH]c2c1,7,-2,.,.,.
Cc1ccccc1CN1C(=O)CN(S(C)(=O)=O)CC1(C)C(=O)Nc1c(C)cccc1C (centres undefined),9,1,0,.,.
C[C@H]1CN([C@@H](C)CO)C(=O)c2cccc(NC(=O)c3ccc(-c4nccs4)cc3)c2O[C@@H]1CN(C)S(=O)(=O)c1ccc(F)cc1,-4,10,0,6,-9[16.7 µM]
CCNC(=O)c1cc2c(c(-c3cccc(-c4cccc(OC)c4)c3)n1)[C@H](CCO)N([S@@](=O)C(C)(C)C)C2,-2,3,0,1,.
C[C@H]1CN([C@@H](C)CO)C(=O)c2cc(NC(=O)CCC(F)(F)F)ccc2O[C@@H]1CN(C)S(C)(=O)=O,-2,21*,2,6,-3[16.7 µM]
COc1ccccc1-c1cnc2c(c1)C(=O)N([C@@H](C)CO)C[C@@H](C)[C@H](CN(C)C(=O)c1cccnc1)O2,3,-4,1,89*!,-3
COc1cccc(-c2ccc([C@@H]3[C@@H](C#N)N(C(=O)Cc4ccccc4)[C@@H]3CO)cc2)c1,-11,26*,0,-1,.
COc1ccc(OC)c(S(=O)(=O)Nc2c(F)cccc2F)c1,.,.,.,0,56
CCn1c(=O)c2cc(C(=O)NCCCOC)sc2c2ccccc21,-16,4,53*,-4,-3
Cc1ccc(S(=O)(=O)N2C[C@H](O)COC[C@H]3O[C@@H](CC(=O)N[C@H]4CCN(Cc5ccccc5)C4)CC[C@@H]32)cc1,5,-3,0,-2,-4[16.7 µM]
Cc1noc(C)c1NC(=O)NCC[C@H]1CC[C@@H](NC(=O)c2ccc(F)cc2)[C@H](CO)O1,-5,2,0,-14,.
C[C@H]1COCn2nncc2CC[C@H](C)C(=O)N1,0,.,.,.,.
